HIV Env fusion: inhibitors of HIV-1 Env-driven cell-cell fusion, primary screen, HeLa-JRFL effector, CEM21 target cells, luciferase | inhibition, % at 12.3 µM | 1.1% of 360,000 active | AID 651610, 2012;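 active = mean replicate inhibition score of at least 50 and every replicate individually at or above 50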
ERp5 inh: inhibitors of ERp5-driven insulin aggregation, primary screen, biochemical, turbidity, absorbance 650 nm, single point. 90 min. Protein disulfide-isomerase A6 (Homo sapiens), Q15084. inhibition, % at 9.99 µM. 0.05% of 350,000 active;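 active = mean replicate inhibition above about 25%, with every replicate also reaching it, limit read from the data, passing the limit was not always enough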
Target sequence (Q15084 whole entry, looked up): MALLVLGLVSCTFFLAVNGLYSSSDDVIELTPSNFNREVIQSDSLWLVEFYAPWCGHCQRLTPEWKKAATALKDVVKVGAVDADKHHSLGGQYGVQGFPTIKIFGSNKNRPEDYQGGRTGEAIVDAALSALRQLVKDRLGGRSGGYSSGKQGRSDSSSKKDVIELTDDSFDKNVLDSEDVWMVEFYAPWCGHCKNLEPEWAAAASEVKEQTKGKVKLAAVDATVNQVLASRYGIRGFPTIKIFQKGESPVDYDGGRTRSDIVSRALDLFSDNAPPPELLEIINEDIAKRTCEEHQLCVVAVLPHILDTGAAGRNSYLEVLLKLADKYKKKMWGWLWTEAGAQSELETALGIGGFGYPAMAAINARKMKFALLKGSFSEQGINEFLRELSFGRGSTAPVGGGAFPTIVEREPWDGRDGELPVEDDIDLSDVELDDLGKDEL
PDI inh: inhibitors of human PDI, primary screen, biochemical, turbidity, single point, plate reader; Protein disulfide-isomerase (Homo sapiens), P07237; PDI insulin aggregation turbidity, A650, 90 min; inhibition, % at 10 µM; 0.052% of 350,000 active;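 active = mean inhibition across replicates of 30% or more, whatever share of single replicates reach that level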
INS-1E GSIS act: GLuc luminescence reporter in INS-1E cells, primary screen for activators of glucose-dependent secretion of insulin. 0.61% of 370,000 active. INS-1E GLuc reporter insulin secretion, 2-3 h. AID 743287, 2014. activation, % at 16.6 µM;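 active = lowest replicate activation of at least 40%, so every replicate reaches that level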
FN deposition inh: inhibitors of fibronectin matrix deposition, primary screen, AH1F cells, Alexa488-fibronectin fluorescence, plate reader. AID 743247, 2014. 0.086% of 350,000 active. AH1F fibroblasts, overnight. inhibition, % at 12.6 µM;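 active = mean inhibition across replicates of 30% or more, regardless of how many single replicates reach that level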
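test system = AH1F fibroblasts assembling fluorescent fibronectin matrix | quantity = 10000 AH1F cells per well | buffer or medium = DMEM plus 2% serum, read in PBS | doses = single dose, pinned | incubation = 1 h cell attachment, overnight exposure to compound and label | detection = fluorescence at 485 nm excitation, 525 nm emission | read-out basis = inhibition from reduced deposited-fibronectin fluorescence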
Each line names hits and unclear results; the compound was inactive in the other large screens; [ ] = dose if it differs, or a comment. Hits are enriched below; roughly 1.4% of the tested compounds scored in any of these assays.

COC(=O)c1ccc(CNC(=O)CSc2nc3ccccc3[nH]2)cc1	INS-1E GSIS act 79
CCCC(=O)Nc1ccc2c(c1)C(=O)N(C)[C@@H]1CC[C@H](CC(=O)NCC3CC3)O[C@@H]1CO2	none (no result: HIV Env fusion, PDI inh)
CC(C)(C)c1cc(Cl)c(O)c(NC(=S)NC(=O)c2cccnc2)c1	FN deposition inh 30.3
CN1CCN(c2ccc(NC(=O)c3ccc(-c4ccc(Cl)cc4)o3)cc2)CC1	none
Cc1ccc2[nH]c(=O)c(CN(CC3CCCO3)C(=O)c3cccs3)cc2c1 (stereo not given)	INS-1E GSIS act 155.8
CO[C@@H](CN(C)Cc1cc(F)ccc1F)[C@@H](C)CN([C@H](C)CO)S(=O)(=O)c1ccc(C)cc1	none (no result: HIV Env fusion, PDI inh)
C[C@@H]1CN=C2N(CCNC(=O)CCC3CCCCC3)[C@H](Cc3ccc(O)cc3)CN21	none
C=CCN1Cc2ccccc2[C@H]2OC(c3ccc(OCCCO)cc3)=N[C@@]2(CCC(=O)OC(C)(C)C)C1=O	none (no result: PDI inh, INS-1E GSIS act, FN deposition inh)
CCCCCCCn1c(NC(=O)CC)nc2ccccc21	HIV Env fusion 72.2
CN(C)CCCNC(=O)C[C@@H]1CC[C@@H]2[C@H](COC[C@@H](O)CN2S(=O)(=O)c2ccc(Cl)cc2)O1	none (no result: ERp5 inh, PDI inh)
N#Cc1ccc(-c2nc3c4ccccc4ccn3c2Cc2ccsc2)cc1	none (no result: PDI inh)
O=c1c(OC2OC(CO)C(O)C(O)C2O)c(-c2ccc(O)c(O)c2)oc2cc(O)cc(O)c12 (stereo not given)	PDI inh 54
CC1CC(=O)NN=C1c1ccc(N(C)C)c([N+](=O)[O-])c1 (stereo not given)	HIV Env fusion 73 (no result: ERp5 inh)
C[C@H](CO)N1C[C@H](C)[C@H](CN(C)Cc2ccc3cccnc3c2)OCc2cnnn2CCCC1=O	none (no result: HIV Env fusion, ERp5 inh, PDI inh)
CC(C)C[C@H](NC(=O)c1[nH]cnc1C(=O)N[C@@H](Cc1ccccc1)C(=O)OC(C)(C)C)C(=O)OCc1ccccc1	HIV Env fusion 58.5 (no result: INS-1E GSIS act)
CC(=O)c1ccc(OCC(=O)Nc2ccccc2C(=O)NC2CC2)cc1	none
CN(CC(=O)Nc1ccc(F)c(F)c1F)C(=O)c1cc(-c2ccncc2)nc2ccccc12	ERp5 inh 29.0
CC(C)NC(=O)N1CC2(C1)[C@H](c1ccccc1)[C@H](CO)N2Cc1cccnc1	none (no result: HIV Env fusion, PDI inh, FN deposition inh)
Cc1ccccc1[C@H](NC1c2ccccc2C=Cc2ccccc21)P(=O)(c1ccccc1)c1ccccc1	HIV Env fusion 86 (no result: PDI inh)
COc1ccc(NC(=O)Nc2ccc3c(c2)[C@H]2C[C@H](CC(=O)N4CCCCC4)O[C@H](CO)[C@H]2O3)cc1	none (no result: HIV Env fusion, PDI inh)
C[C@H](CO)N1C[C@H](C)[C@@H](CN(C)S(=O)(=O)c2cccs2)Oc2c(NC(=O)c3cnccn3)cccc2C1=O	none (no result: PDI inh)
CCN(CC)c1ccc(C2=NNC(=O)CC2C)cc1[N+](=O)[O-] (stereo not given)	HIV Env fusion 87 (no result: ERp5 inh)
CCCC#Cc1cnc2c(c1)C(=O)N([C@H](C)CO)C[C@H](C)[C@H](CN(C)C(=O)Nc1cccc(F)c1)O2	none (no result: PDI inh)
O=C1[C@H](Cc2ccccc2)NCCCC[C@H](c2ccc(Cl)cc2)N1Cc1ccc(Cl)cc1	HIV Env fusion 66
COc1ccc(C2=Nn3c(nnc3-c3cccnc3)SC2)cc1OC	none (no result: ERp5 inh, INS-1E GSIS act, FN deposition inh)
CCOc1cc(/C=N/NC(=O)CCn2nnc3ccccc32)ccc1O	INS-1E GSIS act 78.2
COc1ccccc1OCC(=O)c1[nH]c(C)c(C(C)=O)c1C	HIV Env fusion 74 (no result: ERp5 inh, INS-1E GSIS act, FN deposition inh)
C=C1CCN([C@H](C(=O)OCc2cccc(C)c2)C(C)C)S(=O)(=O)c2ccccc21	HIV Env fusion 76
CC(=O)NCCc1nc2ccccc2n1CCOc1cccc(C)c1	INS-1E GSIS act 58.9
COc1ccccc1NC(=O)C[C@H]1CC[C@H]2[C@@H](COc3ccc(NS(C)(=O)=O)cc3C(=O)N2C)O1	none (no result: PDI inh)
CN(CC(=O)Nc1ccc(Cl)c(C(F)(F)F)c1)C(=O)c1cc(-c2ccncc2)nc2ccccc12	none

Screening data (PubChem BioAssay)
